This data set can be described thus: Toxicity liver stage against HepG2, at 10uM. The format is cell-based. Further details: test concentration 10 uM, cell line HepG2-A16-CD81EGFP. Particulars: human, HepG2-A16-CD81EGFP cells; read-out: INHIBITION
In a few lines:
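Uninfected HepG2-A16-CD81EGFP cells, 3 × 10^3 per well, 1536-well, plated on prespotted compound at 10 μM final, parasite-free screening media added to match infected plates; puromycin 10 μM positive, DMSO 0.5% negative; run in parallel with 48 h PbLuc assay at 37 °C, 5% CO2; viability by CellTiter-Glo luminescence, normalized to controls.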

Molecules are shown by their SMILES.

For `Cc1cc(C)n(CC(=O)N2CCC(c3ccn4nccc4n3)CC2)n1`, the cytotoxicity at 10 µM is -0.0825%.
Next, `CC1c2ncc(Cn3cncn3)n2CCN1C(=O)[C@H]1CCCO1` (stereo partly specified): -4.12%; `COCCO[C@H]1CCN(C(=O)c2ccoc2C)[C@H]1Cc1cnn(C)c1`: -6.98%; `CS(=O)(=O)NCc1nnc2n1CCN(Cc1ccncc1)C2`: -73.6%.
With `CC(NC(=O)N1CCN(c2ccccc2O)CC1)c1nncn1C` (stereo unspecified) the figure was -6.01%; with `CCCc1nnc(N2CC[C@@](O)(C3CCOCC3)[C@H](C)C2)s1`, 8.26%; with `CN(CC(N)=O)CC1(c2ccc(Br)cc2)CC1`, 2.17%.
With `Cc1c(C(C)Nc2ncnc3sccc23)cnn1C` (stereo unspecified) the figure was 40.1%; with `Cc1ccnn1-c1ccc(C(=O)N2CCN(c3cnccn3)CC2)cc1`, -2.31%; with `Cn1ccnc1CNc1ccc(F)c(N2CCCS2(=O)=O)c1`, -1.45%.
Regarding `Cc1[nH]nc(-c2ccc(F)cc2)c1CC(=O)NCC1CCOCC1`, the cytotoxicity at 10 µM is -0.707%.
Regarding `Cc1cc(C)nc(C2(C)CCCN2CCO)n1` (stereo unspecified), the cytotoxicity at 10 µM was -3.89%.
With `COc1ncc(NCc2ccc(C#N)cc2)cc1C(N)=O` the figure was 0.217%; with `Cn1cc(C(=O)Nc2cccc(Oc3ccncc3)c2)ccc1=O`, -1.21%.
In the case of `COc1ccc(CN(C)C2CCN(C(=O)C(C)C)CC2)c2cccnc12`, the cytotoxicity at 10 µM amounted to 12.5%.
With `Cc1ccc(CN2CCOC3(COCCN(Cc4ccncc4)C3)C2)o1` (stereo unspecified) the figure was -109%; with `c1cc(CN2CCc3ncc(CN4CCOCC4)n3CC2)cs1`, -0.269%; with `CC1CCN(C(=O)[C@@H]2C[C@@H]3CCN(Cc4nccs4)C[C@H]3O2)CC1`, -107%.
With `CCC(C)N(Cc1ccncc1)C(=O)CCSC` (stereo unspecified), the cytotoxicity at 10 µM is -0.146%.
As to `CN(Cc1cn2c(n1)CN(CC1CC1)CC2)Cc1ccco1`, the cytotoxicity at 10 µM amounted to 1.39%.
Regarding `COc1ccc(Oc2ncccc2C(F)(F)F)cc1CN1CCCC1`, the cytotoxicity at 10 µM came out at 4.22%.
Take `O=C(COCCOc1ccccc1)NC1CCN(C(=O)C2CC2)CC1`: the cytotoxicity at 10 µM is -7.67%.
Consider `CCOc1ncnc2c1CCN(S(=O)(=O)CC)CC2`, for which the cytotoxicity at 10 µM is 3.79%.
With `CCc1nc(CN(C(C)=O)C2CCN(CCc3ccccn3)C2)no1` (stereo unspecified) the figure was -11.6%.
Next, `COC(=O)[C@@H]1CN(C(=O)c2cscn2)C[C@H]1c1ccc(OC)cc1`: -31.6%.
For the compound `CC(C)c1cccc(NC(=O)N2CC(N(C)C)C2)c1`, the cytotoxicity at 10 µM stood at 9.12%.
Turning to `Cc1nn(C)c(N(C)C)c1CNC(C)COc1ccc(F)cc1F` (stereo unspecified), the cytotoxicity at 10 µM was -9.78%.
Regarding `N#CCCN(CC1CC1)Cn1cc(Cl)cn1`, the cytotoxicity at 10 µM is 4.03%.
Take `CN(CC(=O)Nc1cccnc1)C1CCCN(c2cccnn2)C1` (stereo unspecified): the cytotoxicity at 10 µM is -2.42%.
With `Cc1ccc([C@@H]2CN(C(=O)c3csc(C)n3)C[C@H]2NC(=O)C2CC2)cc1` the figure was -5.99%.
In the case of `Cc1ncsc1C(=O)N1CCC(Nc2cccnn2)CC1`, the cytotoxicity at 10 µM is -1.89%.
Consider `Cc1cc(C(=O)N2CCC3(CC2)COCCN(c2cccnc2)C3)[nH]n1`, for which the cytotoxicity at 10 µM was -2.66%.
As to `CC(c1nc(C2CC2)no1)N(C)Cc1cccc(F)c1` (stereo unspecified), the cytotoxicity at 10 µM is -5.43%.
Next, `CO[C@@H]1CCN(C(=O)Cc2ccc(F)cc2)[C@@H]1Cc1cccnc1`: 10.1%; `O=C(CCS(=O)(=O)C1CCCC1)N1CCCC1c1ccsc1` (stereo unspecified): 1.06%; `Cc1ccsc1S(=O)(=O)N1CCc2c(c(C(=O)O)nn2CC2CC2)C1`: -0.714%.
For the compound `Cc1cc(-c2nn(C)c(Cl)c2CN2CCN(C)C(C(=O)O)C2)no1` (stereo unspecified), the cytotoxicity at 10 µM is -0.0938%.
With `CN(C)CCN(C)c1cc(N2CCN(c3ccccn3)CC2)ncn1` the figure was 1.23%.
As to `O=C(Nc1ccc(F)cc1)C1CNCCN1C(=O)CC1CCCCC1` (stereo unspecified), the cytotoxicity at 10 µM stood at 7.01%.
Next, `O=C(C1CC1)N1CCC2(CC1)COCCN2Cc1ccc(F)cc1`: -69.4%; `CC(C)Oc1cccc(C(=O)C2CCCN(S(=O)(=O)C(C)C)C2)c1` (stereo unspecified): 5.47%; `CCN1CCN(C2CCN(Cc3noc(C4CC4)n3)CC2)C1=O`: -8.69%.
Next, `Cc1ccc2c(c1)C(NC1CCN(C)CC1)CCCO2` (stereo unspecified): -8.2%.
Regarding `COc1cc2cc3c(nc2cc1OC)OCCN(CC1CC1)C3`, the cytotoxicity at 10 µM stood at 5.37%.
With `c1cnc(N2CCN(Cc3nnnn3C3CC3)CC2)nc1` the figure was 9.29%; with `Cc1nn(C)c(C)c1NC(=O)CCn1ncc2ccccc21`, 10.8%; with `Oc1ccc(Cl)cc1CNCc1ccccc1Cl`, -0.0124%.
Turning to `CCc1ccc(NC(=O)c2cnc(N3CCN(C)CC3)nc2C)cc1`, the cytotoxicity at 10 µM was -15%.
As to `Cc1nc(-c2cccnc2)ncc1C(=O)N1CCCCC(N)C1` (stereo unspecified), the cytotoxicity at 10 µM was 7.57%.
With `O=C1NCC(C(=O)Nc2ccc(=O)n(Cc3ccccc3Cl)c2)N1` (stereo unspecified), the cytotoxicity at 10 µM is -1.73%.
In the case of `O=C(c1ccc2c(c1)OCCCO2)N1CCCC(n2ccnc2)C1` (stereo unspecified), the cytotoxicity at 10 µM is 0.893%.
With `COCC1CC2(CCN(Cc3nccs3)CC2)CN1Cc1ccccn1` (stereo unspecified) the figure was -98.4%.
As for `CCn1nc(C)c(C(=O)N2CCC(Nc3ccc(C)nn3)CC2)c1C`, the cytotoxicity at 10 µM is 4.13%.
As to `COc1ccncc1NC(=O)c1[nH]nc(C(C)C)c1Br`, the cytotoxicity at 10 µM is 4.04%.
For `Cc1nc(N)nc(C)c1CC(=O)NCc1ccc2nonc2c1`, the cytotoxicity at 10 µM worked out at 5.6%.
On to `Cc1csc(CNC(=O)NCC(O)c2ccc(F)c(F)c2)n1` (stereo unspecified), for which the cytotoxicity at 10 µM came out at 2.51%.
Next, `COc1ccc(C(=O)Nc2ccc3c(c2)C(=O)NC3)cc1Br`: 3.53%; `CCN1CCN(CCCNc2ncccn2)CC1`: 3.41%; `CCO[C@H]1C[C@@H](O)C12CCN(C1CCN(c3ccccc3)CC1)CC2`: 4.24%.
In the case of `Fc1cccc(-n2ccc(CN3CCCC3Cn3cccn3)n2)c1` (stereo unspecified), the cytotoxicity at 10 µM was -13.1%.
With `COCCN1C(=O)CC[C@@H]2[C@H]1CCN2C(=O)C1CCOCC1` the figure was 9.67%; with `O=C(c1cccs1)N1CCc2nnc(COc3cncnc3)n2CC1`, 8.13%; with `Cc1cc(C)c(C(=O)N2CCC3(CCCNC3)C2)cc1C` (stereo unspecified), 2.52%.
`c1ccc2c(c1)CC(n1ccnc1-c1cc3n(n1)CCCNC3)CO2` (stereo unspecified): the cytotoxicity at 10 µM was -8.26%.
Consider `CN(CC(=O)NC1(C#N)CCCC1)C1CCCN(c2cccnn2)C1` (stereo unspecified), for which the cytotoxicity at 10 µM is -9.75%.
With `N#Cc1ncn(CCC(=O)Nc2c(Cl)cccc2Cl)n1` the figure was -11.4%; with `COCCC(=O)N1C[C@H]2CN(Cc3cccnc3)C(=O)[C@H]2C1`, -0.95%; with `Cc1cc(C)n(CCCN(C)C(=O)[C@H]2CCCO2)n1`, -13.2%.
Next, `Cc1cc(C(=O)N(C)Cc2ccn[nH]2)c(NC(=O)C(C)(C)C)s1`: 2.72%; `Cc1n[nH]c(C)c1NC(=O)CN1CCc2c(nc(C3CC3)n2C)C1`: -3.15%; `COC1CCN(S(=O)(=O)N2CCCC(c3cccc(C(=O)O)c3)C2)CC1` (stereo unspecified): 1.83%.

The values are drawn from ChEMBL document CHEMBL4513216, “Probing the Open Global Health Chemical Diversity Library for Multistage-Active Starting Points for Next-Generation Antimalarials” (ACS Infect Dis, 2020).
